Measured values pooled from the literature.
Protocols differ between the studies behind these lines.
Oprm1: Mu-type opioid receptor (Oprm1, Rattus norvegicus, UniProt P33535)
ABHD6: Monoacylglycerol lipase ABHD6 (ABHD6, Homo sapiens, UniProt Q9BV23)
Signal transducer and activator of transcription 6 SH2: Signal transducer and activator of transcription 6, SH2 (Homo sapiens, UniProt P42226)
DRD4: D(4) dopamine receptor (DRD4, Homo sapiens, UniProt P21917)

Compound	target	observed	mode	method	setting	IC50 [nM]
C[C@@H](NC(=O)[C@@H](N)Cc1ccc(O)cc1)C(=O)NCCC(=O)N[C@@H](Cc1ccccc1)C(=O)NNC(=O)[C@H](Cc1ccccc1)NC(=O)CCNC(=O)[C@@H](C)NC(=O)[C@@H](N)Cc1ccc(O)cc1	Oprm1	ligand displacement		radioligand		380
COc1cccc(N(C)C(=O)Oc2nsnc2N2CCCCC2)c1	ABHD6	enzyme activity	inhibitor	fluorescence	lysate	195
C=CCOC(Cn1ccnc1)c1ccc(Cl)cc1Cl (centres unmarked)	Pleiotropic ABC efflux transporter of multiple drugs (PDR5, Saccharomyces cerevisiae S288c, UniProt P33302)	transporter uptake	inhibitor			60000 to 70000
C[C@@H](NC(=O)[C@@H](N)Cc1ccc(O)cc1)C(=O)NCC(=O)N[C@H](CC(=O)NNC(=O)C[C@H](Cc1ccccc1)NC(=O)CNC(=O)[C@@H](C)NC(=O)[C@@H](N)Cc1ccc(O)cc1)Cc1ccccc1	Oprm1	ligand displacement		radioligand		2.29
CCN(CC)Cc1cc(Nc2ccnc3cc(Cl)ccc23)ccc1O	Genome polyprotein, protease (Dengue virus type 2, UniProt P14340)	enzyme activity	inhibitor			≥ 250000
CN(C(=O)Oc1nsnc1N1CCCCC1)c1cccc(-c2ccccc2)c1	ABHD6	enzyme activity	inhibitor	fluorescence	lysate	910
O=C(COc1ccc2cc(C(=O)Nc3ccccc3)ccc2c1)NCc1ccc(OP(=O)(O)O)c(OP(=O)(O)O)c1	Signal transducer and activator of transcription 6 SH2	ligand displacement		FP		7170
COc1ccccc1OCCNCC(O)COc1cccc2[nH]c3ccccc3c12 (centres unmarked)	DRD4	ligand displacement		radioligand		20
C[C@H](N)Cn1ncc2ccc3c(c21)CCCO3	5-hydroxytryptamine receptor 5A (HTR5A, Homo sapiens, UniProt P47898)	ligand displacement		radioligand		10800
CC(=O)c1c(O)c(C)c(O)c(Cc2c(O)c3c(c(C(=O)/C=C/c4ccccc4)c2O)OC(C)(C)C=C3)c1O	Protein-glutamine gamma-glutamyltransferase (TGM2, Homo sapiens, UniProt P21980)	enzyme activity	inhibitor			> 50000
CN(C(=O)Oc1nsnc1N1CCCCC1)c1ccc(Cl)cc1	ABHD6	enzyme activity	inhibitor	fluorescence	lysate	407
COc1cc2c(cc1OC)C(=O)C(CC1CCN(Cc3ccccc3)CC1)C2 (centres unmarked)	DRD4	ligand displacement		radioligand		824
CN(C(=O)Oc1nsnc1N1CCCCC1)c1ccc(F)cc1	ABHD6	enzyme activity	inhibitor	fluorescence	lysate	78
O=P(O)(O)Oc1ccccc1OP(=O)(O)O	Signal transducer and activator of transcription 6 SH2	ligand displacement		FP		36000
